Measurements as given in PMC2905675 (Cell, 2010).
“Also recorded” adds a separate entry of the source. Read-outs that look alike come from different tables or passages of the source. No end group written: not given here.

Key:
[1] = test system: rat TRPV1 (A657P); experiment: Whole cell patch clamp, HEK293 cells expressing rat TRPV1; format: cell-based; conditions: +80 mV
[2] = target: T1, rat TRPV1 (Rattus norvegicus, UniProt O35433); experiment: Whole-cell patch-clamp recording from TRPV1-expressing HEK293 cells; format: cell-based
[3] = test system: X. laevis frog TRPV1 (xTRPV1); experiment: Two-electrode voltage clamp, Xenopus oocytes expressing wild type frog TRPV1; format: cell-based; conditions: +80 mV
In short: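 Frog TRPV1 coding sequence cloned from trigeminal and dorsal root ganglion RNA. cRNA made by T7 transcription; stage V–VI oocytes injected with 3–50 ng per oocyte and recorded 3-7 days later in normal frog Ringer's buffered with HEPES (pH 7.4) or MES (pH 5.5). Toxins expressed recombinantly in E. coli, His tag removed by TEV protease, concentration set from predicted 280 nm extinction coefficient.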

[4] = test system: capsaicin-sensitive trigeminal neurons; experiment: Whole cell patch clamp recordings from capsaicin-sensitive trigeminal neurons; format: cell-based, mouse; conditions: capsaicin 1 μM
[5] = test system: TRPV1; format: cell-based, rat; conditions: outside-out patches containing a single functional TRPV1 channel; capsaicin 1 μM
[6] = target: T1, rat TRPV1; experiment: Calcium imaging dose-response in TRPV1-expressing HEK293 cells; format: cell-based; conditions: ruthenium red 10 μM co-applied
[7] = target: FLAG-TRPV1 (rat) (rat) (UniProt O35433)
[8] = test system: rat Kv2.1 I273Y; format: cell-based; conditions: VaTx1 20 μM; n = 3-5 cells per trace
[9] = test system: rat Kv2.1 E277K; format: cell-based; conditions: VaTx1 20 μM; n = 3-5 cells per trace
[10] = test system: rat Kv2.1 F274R; format: cell-based; conditions: VaTx1 20 μM; n = 3-5 cells per trace
[11] = target: FLAG-TRPV1 (rat) (rat) (UniProt O35433); remark: listed apart in the source

T1 sequence (O35433 whole entry): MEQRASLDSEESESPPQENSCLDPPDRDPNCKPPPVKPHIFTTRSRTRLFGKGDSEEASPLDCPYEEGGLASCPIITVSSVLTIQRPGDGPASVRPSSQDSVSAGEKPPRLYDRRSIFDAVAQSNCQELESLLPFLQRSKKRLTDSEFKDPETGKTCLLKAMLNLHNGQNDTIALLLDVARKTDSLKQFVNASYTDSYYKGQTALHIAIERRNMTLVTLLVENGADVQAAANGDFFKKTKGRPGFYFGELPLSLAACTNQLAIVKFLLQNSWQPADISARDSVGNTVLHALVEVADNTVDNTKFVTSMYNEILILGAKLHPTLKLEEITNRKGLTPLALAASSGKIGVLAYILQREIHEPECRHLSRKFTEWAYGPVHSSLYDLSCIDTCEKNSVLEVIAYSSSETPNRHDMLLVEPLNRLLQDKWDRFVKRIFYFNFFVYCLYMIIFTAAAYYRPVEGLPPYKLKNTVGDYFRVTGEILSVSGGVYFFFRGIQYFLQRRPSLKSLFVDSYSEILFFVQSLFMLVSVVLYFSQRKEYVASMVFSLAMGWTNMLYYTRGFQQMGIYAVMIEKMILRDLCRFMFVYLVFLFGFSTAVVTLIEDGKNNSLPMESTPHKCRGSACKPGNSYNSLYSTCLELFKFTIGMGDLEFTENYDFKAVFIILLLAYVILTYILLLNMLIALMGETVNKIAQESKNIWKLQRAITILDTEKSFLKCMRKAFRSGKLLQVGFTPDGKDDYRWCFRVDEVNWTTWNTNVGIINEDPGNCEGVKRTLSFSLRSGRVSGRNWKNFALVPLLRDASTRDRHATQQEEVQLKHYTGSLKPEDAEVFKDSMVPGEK
Sequence of FLAG-TRPV1 (rat) (rat) (O35433 whole entry): as above
Sequence of recombinant DkTx (P0CH43 whole entry): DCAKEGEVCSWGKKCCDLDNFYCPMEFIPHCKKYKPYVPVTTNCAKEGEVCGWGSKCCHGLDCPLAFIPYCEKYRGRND
Sequence of native DkTx (double-knot toxin) (P0CH43 whole entry): as above

For COc1cc(CNC(=O)CCCC/C=C/C(C)C)ccc1O [capsaicin], the “sensitivity of rat TRPV1 (A657P)” value ([1]; DkTx 2 μM, VaTx3 2 μM, capsaicin 1 μM) was “retained sensitivity”, the “τoff, time constant of current decay on washout” value [2] was 0.17 min and the “sensitivity of frog TRPV1 (xTRPV1)” value [3] was “responds”. The “time for evoked currents to return to baseline after washout” value [4] was at most 10 s and the “unitary conductance of single channel events” value [5] was 118 pS.
N.N.N.N.N.N.N.N.N.N.N.N.N.N.[Cl-].[Cl-].[Cl-].[Cl-].[Cl-].[Cl-].[O-2].[O-2].[Ru+3].[Ru+3].[Ru+4] [ruthenium red] was tested, and the “effect on DkTx-evoked calcium increases” value [6] was “inhibits toxin-evoked responses”.
“K1 (Knot 1, N-terminal ICK peptide of DkTx-HYR)” gave an EC50 of TRPV1 activation, calcium imaging of TRPV1-expressing HEK293 cells [7] of 8900 nM.
“K2 (Knot 2, C-terminal ICK peptide of DkTx-HYR)” showed an EC50 of TRPV1 activation, calcium imaging of TRPV1-expressing HEK293 cells [7] of 970 nM.
In the case of “VaTx1: vanillotoxin, ICK peptide from the Trinidad Chevron tarantula (Psalmopoeus cambridgei) that activates TRPV1 and inhibits Kv2.1 (SECRWFMGGCDSTLDCCKHLSCKMGLYYCAWDGTF; ends and bridges not checked; cysteine pairing not given here)”, the “VaTx1 activation of TRPV1 (A657P)” value ([1]; VaTx1 100 μM) is reported as “abolished”, the “activation of wild type rat TRPV1 currents” value ([2]; VaTx1 100 μM, whole cell patch clamp, +80 mV) is reported as “activation” and the “effect of I273Y mutation on VaTx1-mediated inhibition of Kv2.1” value [8] is reported as “modest effect; also recorded: no substantial effect”. For the same molecule, the “effect of E277K mutation on VaTx1-mediated inhibition of Kv2.1” value [9] was “eliminated VaTx1-mediated inhibition” and the “effect of F274R mutation on VaTx1-mediated inhibition of Kv2.1” value [10] was “eliminated VaTx1-mediated inhibition”.
“native DkTx (double-knot toxin) (from UniProt P0CH43 1-79) (peptide)” was tested, and the EC50 of TRPV1 activation, calcium imaging of TRPV1-expressing HEK293 cells [11] was 230 nM.
Work on “recombinant DkTx (from UniProt P0CH43 1-79) (peptide)” yielded an EC50 of TRPV1 activation, calcium imaging of TRPV1-expressing HEK293 cells [11] of 140 nM.
